Measurements: ChEMBL document CHEMBL1255242, “Concentrations of dapivirine in the rhesus macaque and rabbit following once daily intravaginal administration of a gel formulation of [14C]dapivirine for 7 days” (Antimicrob Agents Chemother, 2008)

Legend:
[1] = Drug level in rabbit vaginal tissue at 0.5 ml/day administered intravaginally for 7 days measured 1 hr after final dose by […]; format: ADME, Oryctolagus cuniculus, Vagina; settings: read-out: Drug uptake
Summary of the method: (§1)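 Six female rabbits received 0.5 ml/day of [14C]dapivirine gel (nominal 0.09 mg/ml, 15 μCi/ml) intravaginally once daily for 7 days by feeding tube inserted about 6 cm, with a collar for about 8 h. Two rabbits per time point were killed at 1, 8 and 24 h after the final dose. PBS-rinsed vaginal wall and ectocervix were homogenized in 2:1 H2O-ACN and extracted with t-butylmethylether. A single LC-MS/MS run was used (0.250–250 ng/g; 10-point weighted quadratic calibration).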

[2] = Drug level in rabbit cervical tissue at 0.5 ml/day administered intravaginally for 7 days measured 24 hrs after final dose by […]; format: ADME, Oryctolagus cuniculus; settings: read-out: Drug uptake; summary of the method: as §1
[3] = tested on: Plasma; assay: Drug level in rhesus monkey plasma at 1 ml/day administered intravaginally for 7 days by LC-MS/MS analysis; format: ADME, cell-free, Macaca mulatta; settings: other, 168 h, in the assay text read “liquid scintillation counting” for “LC-MS/MS analysis”
[4] = Drug level in rhesus monkey vaginal tissue at 1 ml/day administered intravaginally 7 days measured 1 hr after final dose by LC-MS/MS analysis; format: ADME, Macaca mulatta, Vagina; settings: read-out: Drug uptake
Summary of the method: (§2)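 Nine female macaques were sedated with ketamine (5–20 mg/kg) and given 1 ml/day of [14C]dapivirine gel (nominal 0.09 mg/ml, 15 μCi/ml) intravaginally once daily for 7 days. Three animals per time point were killed (iv pentobarbital, 65 mg/kg) at 1, 24 and 48 h after the final dose. Vaginal wall, ectocervix, and inguinal and iliac lymph nodes were assayed by LC-MS/MS (0.250–250 ng/g). Values below LLOQ were set to 0 for means.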

[5] = Drug level in rhesus monkey vaginal tissue at 1 ml/day administered intravaginally for 7 days measured 24 hrs after final dose by LC-MS/MS analysis; format: ADME, Macaca mulatta, Vagina; settings: read-out: Drug uptake; summary of the method: as §2
[6] = Drug level in rhesus monkey vaginal tissue at 1 ml/day administered intravaginally for 7 days measured 48 hrs after final dose by LC-MS/MS analysis; format: ADME, Macaca mulatta, Vagina; settings: read-out: Drug uptake; summary of the method: as §2
[7] = Drug level in rhesus monkey cervical tissue at 1 ml/day administered intravaginally for 7 days measured 1 hr after final dose by LC-MS/MS analysis; format: ADME, Macaca mulatta; settings: read-out: Drug uptake; summary of the method: as §2
[8] = Drug level in rhesus monkey cervical tissue at 1 ml/day administered intravaginally for 7 days measured 24 hrs after final dose by LC-MS/MS analysis; format: ADME, Macaca mulatta; settings: read-out: Drug uptake; summary of the method: as §2
[9] = Drug level in rhesus monkey cervical tissue at 1 ml/day administered intravaginally for 7 days measured 48 hrs after final dose by LC-MS/MS analysis; format: ADME, Macaca mulatta; settings: read-out: Drug uptake; summary of the method: as §2
[10] = Drug level in rhesus monkey inguinal lymph node at 1 ml/day administered intravaginally for 7 days measured 1 hr after final dose by LC-MS/MS analysis; format: ADME, tissue-based, Macaca mulatta; settings: read-out: Drug uptake; summary of the method: as §2
[11] = Drug level in rhesus monkey inguinal lymph node at 1 ml/day administered intravaginally for 7 days measured 24 hrs after final dose by LC-MS/MS analysis; format: ADME, tissue-based, Macaca mulatta; settings: read-out: Drug uptake; summary of the method: as §2
[12] = Drug level in rhesus monkey inguinal lymph node at 1 ml/day administered intravaginally for 7 days measured 48 hrs after final dose by LC-MS/MS analysis; format: ADME, tissue-based, Macaca mulatta; settings: read-out: Drug uptake; summary of the method: as §2
[13] = Drug level in rhesus monkey ileac lymph node at 1 ml/day administered intravaginally for 7 days measured 1 hr after final dose by LC-MS/MS analysis; format: ADME, tissue-based, Macaca mulatta; settings: read-out: Drug uptake; summary of the method: as §2
[14] = Drug level in rhesus monkey ileac lymph node at 1 ml/day administered intravaginally for 7 days measured 24 hrs after final dose by LC-MS/MS analysis; format: ADME, tissue-based, Macaca mulatta; settings: read-out: Drug uptake; summary of the method: as §2
[15] = Drug level in rhesus monkey ileac lymph node at 1 ml/day administered intravaginally for 7 days measured 48 hrs after final dose by LC-MS/MS analysis; format: ADME, tissue-based, Macaca mulatta; settings: read-out: Drug uptake; summary of the method: as §2
[16] = tested on: Plasma; assay: Drug level in rabbit plasma at 0.5 ml/day administered intravaginally for 7 days by liquid scintillation counting; settings: other, 168 h

Cc1cc(C)c(Nc2ccnc(Nc3ccc([14C]#N)cc3)n2)c(C)c1 [[14C]DAPIVIRINE]
concentration at 1 h [1]: > 3000 ng/g | concentration at 24 h [2]: ≥ 2.5 ng/g | Drug uptake [3]: <= 83 dpm/ml | concentration at 1 h [4]: 4260 ng/g | concentration at 24 h [5]: 1160 ng/g | concentration at 48 h [6]: 515 ng/g | concentration at 1 h [7]: 2400 ng/g | concentration at 24 h [8]: 271 ng/g | concentration at 48 h [9]: 81 ng/g | concentration at 1 h [10]: 10.6 ng/g | concentration at 24 h [11]: 1.77 ng/g | concentration at 48 h [12]: 0.48 ng/g | concentration at 1 h [13]: 14.9 ng/g | concentration at 24 h [14]: 11.6 ng/g | concentration at 48 h [15]: 1.16 ng/g | Drug uptake [16]: 246 dpm/ml
